Bioassay records (PubChem)
In the library only some 1.6% were active in any assay of this set; here they are far more common.
VLA-4 inh: inhibition in human VLA-4 binding assay, primary screen, VLA-4 allosteric modulator project, MLPCN library, flow cytometry, VLA-4 expressing cells. 0.2% of 330,000 active. ligand binding flow cytometry. Integrin alpha-4 (Homo sapiens), P13612. inhibition, % (about 7 µM as worked out from the volumes in the protocol). AID 2557, 2010; in the data active = inhibition above about 50%
NR2E3 ag-1: NR2E3 agonists in two-hybrid cells, primary screen, cell-based, luminescence, CHO-S, Gal4-NCOR/VP16-NR2E3 | 0.35% of 360,000 active | Photoreceptor-specific nuclear receptor (Homo sapiens), Q9Y5X4 | luciferase | inhibition of corepressor binding, % at 3.98 µM;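 active = inhibition above the mean of all tested compounds plus 3 SD, cut at about 70% in these data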;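 also: higher means lower luciferase signal from less NR2E3 corepressor binding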
Rev-erbA mod: modulators of Rev-erb alpha DNA binding, primary screen, biochemical, FITC-DNA, fluorescence polarization, uHTS | Nuclear receptor subfamily 1 group D member 1 (Homo sapiens), P20393 | Rev-erbα–FITC-DNA binding, 90 min | activity, % at 10 µM | 0.79% of 370,000 active;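 active = activity above about 14%, limit read from the data; passing the limit was not always enough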
Target sequence (P20393 whole entry, looked up): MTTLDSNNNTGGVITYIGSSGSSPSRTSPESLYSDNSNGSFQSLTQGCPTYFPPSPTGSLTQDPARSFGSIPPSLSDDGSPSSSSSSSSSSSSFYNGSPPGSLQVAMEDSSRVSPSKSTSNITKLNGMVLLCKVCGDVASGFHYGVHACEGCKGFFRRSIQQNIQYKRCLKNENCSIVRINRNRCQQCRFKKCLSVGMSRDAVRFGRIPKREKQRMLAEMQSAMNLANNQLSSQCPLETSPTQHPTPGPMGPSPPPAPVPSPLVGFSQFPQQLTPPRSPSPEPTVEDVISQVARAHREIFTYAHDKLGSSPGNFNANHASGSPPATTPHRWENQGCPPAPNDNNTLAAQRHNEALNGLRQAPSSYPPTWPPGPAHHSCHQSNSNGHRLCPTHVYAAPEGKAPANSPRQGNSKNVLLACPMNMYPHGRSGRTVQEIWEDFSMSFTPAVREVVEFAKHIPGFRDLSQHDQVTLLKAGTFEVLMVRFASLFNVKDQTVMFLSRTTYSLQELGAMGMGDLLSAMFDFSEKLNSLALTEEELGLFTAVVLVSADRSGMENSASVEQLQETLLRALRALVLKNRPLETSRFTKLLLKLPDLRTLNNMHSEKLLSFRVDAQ
NR2E3 ag-2: inhibitors of NR2E3-RetCOR corepressor binding, primary screen, NR2E3 agonist project, biochemical, TR-FRET, GST-NR2E3, biotin-RetCOR; Photoreceptor-specific nuclear receptor (Homo sapiens), Q9Y5X4; 1536-well; inhibition of corepressor binding, % at 4.78 µM; 0.12% of 320,000 active;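 active = percent inhibition above the cutoff of mean plus 3 SD of all tested compounds, set per screening campaign, cut at about 20% in these data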
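Material – GST-tagged NR2E3 plus biotinylated RetCOR corepressor · Quantity – NR2E3 fusion 1.35 nM · Times – 5 h incubation at 4 °C · Medium – pH 7.5 Tris-based buffer · Technique – TR-FRET, Eu(K)-anti-GST donor, streptavidin-D2 acceptor, ex 340, em 617/671 nm · Benchmarks – high control biotin, low control 0.6% DMSO · Format – 1536-well plates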
PG9 binder: binders of HIV-1 gp120 antibody PG9, primary screen, biochemical, TR-FRET; HIV-1 gp120 / PG9 antibody interaction; TR-FRET gp120-PG9 antibody binding; inhibition, % at 6.7 µM; 0.43% of 360,000 active; in the data active = inhibition above about 8.5%
PG9 binder conf: binders of anti-gp120 antibody PG9, confirmation, biochemical, TR-FRET; shares compounds with PG9 binder; TR-FRET PG9 antibody binding; inhibition, % at 6.7 µM; 90% of 1,500 active; AID 651571, 2012; in the data active = inhibition above about 9%
PGV04 counter: binders of control antibody PGV04, counter-screen for PG9 antibody binder project, biochemical, TR-FRET, distinct HIV envelope site. shares compounds with PG9 binder. TR-FRET PGV04 antibody-gp120 binding. inhibition, % at 6.7 µM. 95% of 1,500 active. AID 651604, 2012; in the data active = inhibition above about 9.5%
PG9 bind DR: small-molecule binders of antibody PG9, dose response, biochemical, TR-FRET, HIV-1 gp120 antibody | AID 651848, 2012 | TR-FRET PG9 antibody-gp120 binding inhibition | shares compounds with PG9 binder | IC50, µM | 95 tested, under 10 active; in the data active = IC50 below about 10 µM
PGV04 binding DR: binders of control antibody PGV04, dose response, counter-screen for PG9 antibody binder project, biochemical, TR-FRET, distinct HIV envelope site; IC50, µM; shares compounds with PG9 binder; 20% of 95 active; TR-FRET binding to control antibody PGV04
PG126 DR counter: binders of control antibody PG126, dose response, counter-screen for PG9 antibody binder project, biochemical, TR-FRET, distinct HIV envelope site; shares compounds with PG9 binder; TR-FRET binding to antibody PG126, counterscreen; IC50, µM; 20% of 95 active
Large screens that a line does not name were inactive (follow-up assays come after a bar, where shown). Rule as the data show it, unless noted: active = IC50 below about 9 µM; inactive = the rest.

C[C@H]1CC2C3CCC4=CC(=O)C=C[C@]4(C)[C@@]3(F)[C@@H](O)C[C@]2(C)[C@@]1(O)C(=O)COP(=O)(O)O (stereo partly drawn)	none (no result: VLA-4 inh, NR2E3 ag-1, NR2E3 ag-2, PG9 binder)
CC(OC(=O)/C(C#N)=C/c1ccc(N(C)C)cc1)C(=O)NCc1ccco1 (stereo not drawn)	PG9 binder 10.1 | PG9 binder conf 16.5 | PGV04 counter 24.1
O=C(Nc1cccc(Cl)c1)O[C@@H]1CC[C@@]23CCCN2C(=O)CCC[C@H]3C1	none (no result: VLA-4 inh, NR2E3 ag-1, NR2E3 ag-2, PG9 binder)
O=C(Nc1nnc(-c2ccccc2Cl)s1)C1CCN(S(=O)(=O)c2ccc(Cl)cc2)CC1	none
O=C(O)CSc1nc2c(cnn2-c2ccccc2)c(=O)n1-c1ccc(Br)cc1	none
CCCOc1ccc(C2C(C(=O)c3ccc(C)o3)=C(O)C(=O)N2Cc2ccco2)cc1 (stereo not drawn)	PG9 binder 14 | PG9 binder conf 16 | PGV04 counter 21
CC(=O)c1ccc(N2CCN(c3ncc(C(F)(F)F)cc3Cl)CC2)cc1	none
O=C(Cc1cccs1)NC1CCCCN(Cc2cccc(Cl)c2)C1=O (stereo not drawn)	none (no result: VLA-4 inh, NR2E3 ag-1, NR2E3 ag-2, PG9 binder)
NS(=O)(=O)c1c(Sc2ccccc2C(=O)O)ccc2ccccc12	PG9 binder 15 | PG9 binder conf 15 | PGV04 counter 20
O=C(Nc1ccccc1)c1sc(Cl)nc1-c1ccccc1	none
COc1ccc(OC)c(S(=O)(=O)Nc2ccc(C(C)=O)cc2)c1	PG9 binder 8.6 | PG9 binder conf 21.1 | PGV04 counter 18.8 | PG9 bind DR inactive | PGV04 binding DR inactive | PG126 DR counter inactive
COC(=O)c1sc(NC(=O)CSc2nc3cccnc3n2C)nc1C	PG9 binder 21.9 | PG9 binder conf 33.4 | PGV04 counter 45.3
Cn1cncc1[C@@](N)(c1ccc(Cl)cc1)c1ccc2c(c1)c(-c1cccc(Cl)c1)cc(=O)n2C	none (no result: VLA-4 inh, NR2E3 ag-1, NR2E3 ag-2, PG9 binder)
O=C(Nc1c(Br)cc2c(c1Br)Cc1ccccc1-2)C(Cl)Cl	PG9 binder 28.1 (no result: VLA-4 inh, NR2E3 ag-2) | PG9 binder conf 24.6 | PGV04 counter 37.9
Cn1c(CNC(=O)C2CCCCC2)cc2cc(Cl)ccc21	PG9 binder 19 | PG9 binder conf 22 | PGV04 counter 34
CC1CCN(CCCn2c(=S)[nH]c3c(sc4ccccc43)c2=O)CC1	PG9 binder 15.2 | PG9 binder conf 9.7 | PGV04 counter 9.4 | PG9 bind DR inactive | PGV04 binding DR inactive | PG126 DR counter inactive
CCOc1ccc2nc(NCCNC(=O)Nc3cccc(C)c3)c(C#N)cc2c1	PG9 binder 9.8 | PG9 binder conf 15.2 | PGV04 counter 32.2
O=C1[C@@H](C2CC2)[C@@H]2c3ccccc3C=NN2[C@@H]2c3ccccc3C=NN12	none (no result: VLA-4 inh, NR2E3 ag-1, NR2E3 ag-2, PG9 binder)
Cc1ccc(C(=O)C2=C(O)C(=O)N(Cc3cccnc3)C2c2ccc(Cl)cc2)o1 (stereo not drawn)	PG9 binder 19 | PG9 binder conf 27 | PGV04 counter 36
N#Cc1cc2c(nc1SCc1cccnc1)CCC2	none
CCCCNC(=O)N1CCCC1C(=O)Nc1cccc(OC)c1 (stereo not drawn)	none (no result: VLA-4 inh, NR2E3 ag-1, NR2E3 ag-2, PG9 binder)
CC(=O)c1cn(CC(=O)Nc2ccccc2F)c2ccccc12	none
CCc1nnc2sc(-c3cc(-c4ccccc4)nc4ccccc34)nn12	PG9 binder 8.6 | PG9 binder conf inactive | PGV04 counter 10.4
O=[N+]([O-])C1C(c2ccccc2)C12c1ccccc1-c1ccccc12 (stereo not drawn)	none (no result: VLA-4 inh, Rev-erbA mod, NR2E3 ag-2, PG9 binder)
CC1CCCCC1NC(=O)CSC1=Nc2ccccc2C2CC=NN12 (stereo not drawn)	none
CN(C)CCNc1ncnc2c1ncn2[C@H]1CN(Cc2ccc(F)cc2)C[C@@H](CO)O1	none (no result: VLA-4 inh, NR2E3 ag-2)
CC1(C)O[C@@H]2CC3C4CCC5=CC(=O)C=C[C@]5(C)[C@@]4(F)[C@@H](O)C[C@]3(C)[C@]2(C(=O)CO)O1 (stereo partly drawn)	none (no result: VLA-4 inh, NR2E3 ag-1, NR2E3 ag-2, PG9 binder)
CC(=O)Nc1ccc(C(=O)Nc2nnc(CCc3ccccc3)s2)cc1	PG9 binder 25 | PG9 binder conf 15 | PGV04 counter 24
Cc1cccc2cccnc12	none
CCOc1cc(C=NN2CCN(Cc3ccc(C)cc3)CC2)ccc1O	none (no result: VLA-4 inh, NR2E3 ag-1, NR2E3 ag-2, PG9 binder)
O=C(Nc1ccccc1)c1ccc(COc2ccccc2)cc1	PG9 binder 13 | PG9 binder conf 12 | PGV04 counter 16
Cc1cc(SCCC(=O)O)nc2c(C)cccc12	PG9 binder 11.0 | PG9 binder conf 14.2 | PGV04 counter 17.7
CCOC(=O)c1sc2nccc(N(C)C)c2c1N=CNOCc1c(F)cccc1Cl	PG9 binder 10 | PG9 binder conf 18 | PGV04 counter 25
COc1cc(O)c([C@@H](CC(=O)N2CC(C)CC(C)C2)c2ccc3c(c2)OCO3)c(OC)c1 (stereo partly drawn)	none (no result: VLA-4 inh, NR2E3 ag-1, NR2E3 ag-2, PG9 binder)
CCOc1ccc(NC(=O)c2ccccc2NC(=O)CNC2CCCC(C)C2C)cc1 (stereo not drawn)	none (no result: NR2E3 ag-2)
Cc1nc2[nH]c(=O)c3c(n2n1)NC1=C(C(=O)CC(C)(C)C1)C3c1ccc(F)cc1 (stereo not drawn)	none
COc1ccc2nc(NC(=O)CSc3nc4cccnc4n3C)sc2c1	PG9 binder 26.2 | PG9 binder conf 28.8 | PGV04 counter 42.2
O=C(O)CCCNS(=O)(=O)/C=C/c1ccccc1	none
Cn1cc(CNC(=O)c2cc(-c3ccccc3)nc3ccc(Br)cc23)cn1	PG9 binder 11 | PG9 binder conf 14 | PGV04 counter 20
COc1cc(/C=C/C(=O)OCC(=O)Nc2ccccc2Cl)cc(OC)c1OC	PG9 binder 22.8 | PG9 binder conf 26.5 | PGV04 counter 41.4
COCCCn1c(=O)/c(=C\c2ccc(OC(F)F)c(OC)c2)s/c1=C(/C#N)C(N)=O	PG9 binder 13.8 | PG9 binder conf 36.2 | PGV04 counter 38.9
